From ChEMBL document CHEMBL1127839, “In vitro photoinduced cytotoxicity and DNA binding properties of psoralen and coumarin conjugates of netropsin analogues: DNA sequence-directed alkylation and cross-link formation” (J Med Chem, 1994)

Columns and labels:
[1] = tested on: Panel leukemia (Carcinoma cell lines); experiment: In vitro photocytotoxicity is evaluated against human chronic myeloid leukemia cells grown in culture irradiated at 366 nM; type: functional, cell-based; conditions: light or radiation study
Method in brief: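 K562 cells in RPMI 1640 with 10% FCS and 2 mM glutamine were exposed to drug at 0.01-100 μM final for 1 h at 37 °C in the dark. They were washed, then irradiated in PBS for 2 min at 366 nm (420 μW/cm², 5 cm, no filters). Cells were plated at 8 wells per sample and grown 4-5 days in the dark. Readout was MTT at 550 nm; IC50 was taken from the dose-response curve.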

[2] = Dose to produce […] on isolated DNA; no DNA cross-links
[3] = tested on: Panel leukemia (Carcinoma cell lines); experiment: In vitro photocytotoxicity is evaluated against human chronic myeloid leukemia cells grown in culture under the dark conditions; type: functional, cell-based
Method in brief: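 Human chronic myeloid leukemia K562 cells were given a 1 h drug exposure (0.01-100 μM final, from DMSO stocks) at 37 °C in the dark, then washed, with no UV irradiation. Cells were cultured 4-5 days in the dark in 96-well plates, 8 wells per sample. MTT was added for 5 h and formazan dissolved in DMSO was read at 550 nm. IC50 was taken from the dose-response curve.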

[4] = tested on: Nucleic Acid; experiment: Apparent binding constant was determined by ethidium displacement assay in poly (dG-dC); type: nucleic-acid assay
[5] = tested on: Nucleic Acid; experiment: Apparent binding constant was determined by ethidium displacement assay in calf thymus; type: nucleic-acid assay; conditions: Bos taurus
[6] = tested on: Nucleic Acid; experiment: Apparent binding constant was determined by ethidium displacement assay in coliphage T4 DNA; type: nucleic-acid assay
[7] = tested on: Nucleic Acid; experiment: Apparent binding constant was determined by ethidium displacement assay in pol (dA-dT); type: nucleic-acid assay
[8] = Dose to produce photoinduced DNA cross-link formation on isolated DNA

Compound	IC50 [1] [µM]	XL50 [2]	IC50 [3] [µM]	Binding constant [4] [M⁻¹]	Binding constant [5] [M⁻¹]	Binding constant [6] [M⁻¹]	Binding constant [7] [M⁻¹]	XL50 [8] [µM]
CN(C)CCNC(=O)c1cc(NC(=O)c2cc(NC(=O)CCCCOc3ccc4ccc(=O)oc4c3)cn2C)cn1C	75	No DNA crosslinks	> 100	110000	170000	120000	3.5e+06	
CN(C)CCNC(=O)c1nc(NC(=O)c2nc(NC(=O)CCCCOc3c4occc4cc4ccc(=O)oc34)cn2C)cn1C	4.5		55	210000	40000	270000	90000	1.6
COc1c2occc2cc2ccc(=O)oc12 [METHOXSALEN]	100		> 100	25000	48000	14000	17000	18
CN(C)CCNC(=O)c1cc(NC(=O)c2cc(NC(=O)CCCCOc3c4occc4cc4ccc(=O)oc34)cn2C)cn1C	0.3		> 100	90000	550000	660000	290000	0.005
Cn1cc(NC(=O)c2cc(NC(=O)c3cc(NC=O)cn3C)cn2C)cc1C(=O)NCCC(=N)N				200000	770000	650000	3.48e+07	
CN(C)CCNC(=O)c1nc(NC(=O)c2nc(NC(=O)CCCCOc3ccc4ccc(=O)oc4c3)cn2C)cn1C	40	No DNA crosslinks	> 100	140000	100000	100000	110000	
